Laboratory results taken from ChEMBL document CHEMBL3593155, “Synthesis and evaluation of N-analogs of 1,2-diarylethane as Helicobacter pylori urease inhibitors” (Bioorg Med Chem, 2015).

Experiments:
[1] = biological target: T1, Urease subunit alpha/Urease subunit beta (Helicobacter pylori (strain ATCC 700392 / 26695) (Campylobacterpylori), UniProt P69996); test: Inhibition of urease isolated from Helicobacter pylori ATCC 43504 assessed as ammonia production incubated for 1.5 hrs prior to testing by indophenol method
T1 sequence (P69996 whole entry): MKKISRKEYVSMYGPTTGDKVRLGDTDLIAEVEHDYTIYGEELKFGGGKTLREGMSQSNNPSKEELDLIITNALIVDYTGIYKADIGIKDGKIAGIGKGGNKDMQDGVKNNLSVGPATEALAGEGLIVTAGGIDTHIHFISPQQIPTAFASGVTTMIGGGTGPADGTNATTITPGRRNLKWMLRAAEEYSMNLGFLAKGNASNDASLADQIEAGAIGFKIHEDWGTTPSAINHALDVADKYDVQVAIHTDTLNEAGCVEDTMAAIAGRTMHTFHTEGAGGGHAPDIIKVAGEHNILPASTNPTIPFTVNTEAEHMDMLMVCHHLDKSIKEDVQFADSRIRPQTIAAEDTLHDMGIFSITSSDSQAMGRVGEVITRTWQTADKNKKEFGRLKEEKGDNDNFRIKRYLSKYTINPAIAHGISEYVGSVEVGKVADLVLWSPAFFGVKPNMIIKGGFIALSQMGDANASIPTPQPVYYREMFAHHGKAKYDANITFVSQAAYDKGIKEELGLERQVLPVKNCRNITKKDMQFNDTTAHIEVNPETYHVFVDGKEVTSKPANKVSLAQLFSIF
T1 sequence (P14916 whole entry, further chain): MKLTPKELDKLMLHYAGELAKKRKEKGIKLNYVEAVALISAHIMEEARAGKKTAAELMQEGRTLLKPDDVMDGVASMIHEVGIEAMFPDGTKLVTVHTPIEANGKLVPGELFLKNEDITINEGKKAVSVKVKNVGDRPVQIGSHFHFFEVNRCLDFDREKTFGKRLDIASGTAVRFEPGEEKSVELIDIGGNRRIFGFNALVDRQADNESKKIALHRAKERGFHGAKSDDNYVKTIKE
Method in brief: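 Washed cells were sonicated in water with protease inhibitors, and the supernatant was desalted on Sephadex G-25. This crude urease, mixed with an equal volume of glycerol, was pre-incubated with test compound for 1.5 h at room temperature.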

[2] = biological target: T1, Urease subunit alpha/Urease subunit beta; test: Inhibition of urease in Helicobacter pylori ATCC 43504 assessed as ammonia production incubated for 1.5 hrs prior to testing by indophenol method
Method in brief: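 Washed cells were sonicated 60 s in water with protease inhibitors. The supernatant was desalted on Sephadex G-25 and stored with equal-volume glycerol at 4 °C. Enzyme was preincubated with compound 1.5 h at room temperature.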

[3] = biological target: T2, Urease subunit alpha/Urease subunit beta (Helicobacter pylori (strain ATCC 700392 / 26695) (Campylobacterpylori)) (UniProt P69996+P14916); test: Potency index, ratio of AHA IC50 to compound IC50 for urease in Helicobacter pylori ATCC 43504
T2 sequence (P14916 whole entry, looked up): as the sequence (P14916 whole entry, further chain) above
T2 sequence (P69996 whole entry, looked up): as the sequence (P69996 whole entry) above

[4] = biological target: T2, Urease subunit alpha/Urease subunit beta (Helicobacter pylori (strain ATCC 700392 / 26695) (Campylobacterpylori)); test: Potency index, ratio of AHA IC50 to compound IC50 for urease isolated from Helicobacter pylori ATCC 4350; details: Helicobacter pylori ATCC 43504

Row | Structure (SMILES) | IC50 [1] [µM] | IC50 [2] [µM] | Ratio IC50 [3] | Ratio IC50 [4]
1 | O=[N+]([O-])c1ccc(CNc2ccc([N+](=O)[O-])cc2)cc1 | 26.3 | 126 |  | 
2 | COc1ccc(NCc2ccc(N(C)C)cc2)cc1 | > 500 |  |  | 
3 | O=[N+]([O-])c1ccc(NCc2ccc(O)c(O)c2)cc1 | 0.62 | 1.92 | 54 | 29
4 | O=[N+]([O-])c1ccccc1CNc1ccc(Cl)cc1 | 239 |  |  | 
5 | O=[N+]([O-])c1cccc(CNc2cccc([N+](=O)[O-])c2)c1 | 85 |  |  | 
6 | CC(=O)NO [ACETOHYDROXAMIC ACID] | 18.4 | 105 |  | 
7 | O=[N+]([O-])c1ccc(CNc2cccc([N+](=O)[O-])c2)cc1 | 64.9 |  |  | 
8 | COc1ccc(NCc2cccc([N+](=O)[O-])c2)cc1 | 319 |  |  | 
9 | O=[N+]([O-])c1cccc(NCc2ccc(O)c(O)c2)c1 | 2.33 | 9.52 |  | 
10 | O=[N+]([O-])c1ccc(NCc2ccc(Cl)cc2)cc1 | 19.5 | 83.8 |  | 
11 | O=[N+]([O-])c1cccc(NCc2ccc(Cl)cc2)c1 | 57.5 |  |  | 
12 | O=[N+]([O-])c1ccccc1NCc1ccc(O)c(O)c1 | 45.1 |  |  | 
13 | O=[N+]([O-])c1ccc(NCc2ccc(O)cc2)cc1 | 8.26 | 28.1 |  | 
14 | O=[N+]([O-])c1cccc(CNc2cccc(Cl)c2)c1 | 410 |  |  | 
15 | COc1ccc(CNc2ccc(Cl)cc2)cc1OC | > 500 |  |  | 
16 | CN(C)c1ccc(CNc2cccc([N+](=O)[O-])c2)cc1 | 16.8 | 72.4 |  | 
17 | Clc1ccc(NCc2ccc3c(c2)OCO3)cc1 | > 500 |  |  | 
18 | O=[N+]([O-])c1ccc(CNc2cccc(Cl)c2)cc1 | 236 |  |  | 
19 | COc1ccc(NCc2ccc(Cl)cc2)cc1 | > 500 |  |  | 
20 | CN(C)c1ccc(CNc2ccc(Cl)cc2)cc1 | > 500 |  |  | 
21 | COc1ccc(CNc2cccc([N+](=O)[O-])c2)cc1OC | 50.4 |  |  | 
